EC50, Activity and Ki data for 17 molecules are collected here from ChEMBL document CHEMBL3352485 (J Med Chem, 2014).

Assay [1] concerns the target T1, KiSS-1 receptor (Rattus norvegicus, UniProt Q924U1). The experiment in a line: Agonist activity at rat KISS1R transfected in CHO cells assessed as intracellular calcium flux after 24 hrs by functional FLIPR assay. It counts as cell-based. (In general: A change in cytosolic calcium serves as a functional read-out for many receptors and channels.)
Assay [2] has as its system Rattus norvegicus. The experiment in a line: Testosterone-suppressive activity in Crl:CD(SD) rat assessed as number of animal with plasma testosterone level below the limit of detection at 0.5 nmol/hr, sc through osmotic pumps measured after 6 days by RIA. It counts as functional. In outline:
(§1)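 Peptide was dissolved in distilled water or 50% DMSO as 0.1–2 mM pump solutions and delivered by ALZET osmotic pumps implanted subcutaneously in the back of 9-week-old male Crl:CD(SD) rats (n = 5) under ether. Controls received distilled-water pumps. After 6 days, rats were decapitated and plasma was recovered with aprotinin/EDTA. Testosterone was measured by RIA, and the number of rats below the detection limit (0.04 ng/mL) was counted.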

For assay [3], the target named is T2, KiSS-1 receptor (Homo sapiens, UniProt Q969F8). The experiment in a line: Agonist activity at human KISS1R transfected in CHO cells assessed as intracellular calcium flux after 24 hrs by functional FLIPR assay. It counts as cell-based. In outline:
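CHO cells stably expressing human KISS1R were seeded at 15 000 cells/mL, cultured 24 h, then loaded with fluo-3 for 1 h at 37 °C in HBSS/HEPES (pH 7.4) with probenecid and FBS. Cells were washed in HBSS with 2.5 mM probenecid. Peptides came from 1 mM DMSO stocks diluted in buffer containing probenecid, 0.2% BSA and 0.1% CHAPS. Fluorescence was recorded on FLIPR for 3 min; peak counts over 0–180 s gave agonist activity.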

For assay [4], the system named is Rattus norvegicus. The experiment in a line: Testosterone-suppressive activity in Crl:CD(SD) rat assessed as number of animal with plasma testosterone level below the limit of detection at 2 nmol/hr, sc through osmotic pumps measured after 6 days by RIA. It counts as functional. In a few lines: as §1
Assay [5] concerns the target T2, KiSS-1 receptor. Briefly: Displacement of radioligand from human KISS1R transfected in CHO cells. It counts as cell-based. In outline: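 Binding used membrane fractions prepared from CHO cells expressing recombinant human KISS1R.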
Assay [6] concerns Rattus norvegicus. Briefly: Testosterone-suppressive activity in Crl:CD(SD) rat assessed as number of animal with plasma testosterone level below the limit of detection at 0.1 nmol/hr, sc through osmotic pumps measured after 6 days by RIA. It counts as functional. In outline: as §1
Assay [7] concerns the target T1, KiSS-1 receptor. Briefly: Displacement of radioligand from rat KISS1R transfected in CHO cells. It counts as cell-based.
The test system of assay [8] is Rattus norvegicus. Briefly: Testosterone-suppressive activity in Crl:CD(SD) rat assessed as number of animal with plasma testosterone level below the limit of detection at 0.3 nmol/hr, sc through osmotic pumps measured after 6 days by RIA. It counts as functional. In a few lines: as §1

T1 sequence (Q924U1 whole entry): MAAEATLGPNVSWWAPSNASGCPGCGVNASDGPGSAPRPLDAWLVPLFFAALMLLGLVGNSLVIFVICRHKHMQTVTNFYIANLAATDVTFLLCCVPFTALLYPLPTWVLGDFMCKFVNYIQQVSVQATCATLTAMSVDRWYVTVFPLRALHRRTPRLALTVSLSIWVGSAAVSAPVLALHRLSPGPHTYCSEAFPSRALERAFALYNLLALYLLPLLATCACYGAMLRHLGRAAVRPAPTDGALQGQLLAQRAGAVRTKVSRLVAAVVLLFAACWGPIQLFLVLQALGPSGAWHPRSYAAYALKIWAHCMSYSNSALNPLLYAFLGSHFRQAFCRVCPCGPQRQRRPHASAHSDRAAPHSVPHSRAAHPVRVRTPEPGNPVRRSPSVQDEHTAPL
T2 sequence (Q969F8 whole entry): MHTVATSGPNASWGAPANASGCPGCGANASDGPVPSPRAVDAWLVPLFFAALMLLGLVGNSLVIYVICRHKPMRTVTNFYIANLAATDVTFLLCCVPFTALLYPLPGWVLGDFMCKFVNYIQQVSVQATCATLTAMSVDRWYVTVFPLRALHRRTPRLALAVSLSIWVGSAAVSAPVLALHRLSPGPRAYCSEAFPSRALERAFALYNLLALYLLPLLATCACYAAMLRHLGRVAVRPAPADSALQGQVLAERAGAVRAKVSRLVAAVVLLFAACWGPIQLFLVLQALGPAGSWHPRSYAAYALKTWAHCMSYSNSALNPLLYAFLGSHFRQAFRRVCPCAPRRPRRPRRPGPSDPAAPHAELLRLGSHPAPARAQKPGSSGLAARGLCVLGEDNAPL

Usually EC50 stands for the concentration needed to bring the measured effect to its halfway point. For orientation: Ki means a measure of affinity in units of concentration, obtained from inhibition or displacement. Lower therefore signals a stronger hold on the target. As for `CNC(=N)NCCC[C@H](NC(=O)[C@H](CC(C)C)NC(=O)NNC(=O)[C@H](Cc1ccccc1)NC(=O)[C@@H](NC(=O)[C@H](CC(N)=O)NC(=O)[C@@H](Cc1ccncc1)NC(=O)[C@H](N)Cc1ccc(O)cc1)C(C)C)C(=O)N[C@@H](Cc1c[nH]c2ccccc12)C(N)=O`, the EC50 turned out to be 12 nM in assay [1] and 1.8 nM in assay [3]. Further, the Activity came to 0% in assay [2] and 80% in assay [4]. Further, in assay [5], affinity was put at a Ki of 0.052 nM.

On to `CNC(=N)NCCC[C@H](NC(=O)[C@H](CC(C)C)NC(=O)NNC(=O)[C@H](Cc1ccccc1)NC(=O)[C@H](Cc1c[nH]c2ccccc12)NC(=O)[C@H](CC(N)=O)NC(=O)[C@@H](Cc1ccncc1)NC(=O)[C@H](N)Cc1ccc(O)cc1)C(=O)N[C@@H](Cc1c[nH]c2ccccc12)C(N)=O`, for which the EC50 was found to be 7.4 nM in assay [1] and 0.59 nM in assay [3].

Consider `CNC(=N)NCCC[C@H](NC(=O)[C@H](CC(C)C)NC(=O)NNC(=O)[C@H](Cc1ccccc1)NC(=O)[C@@H](NC(=O)[C@H](CC(N)=O)NC(=O)[C@@H](Cc1c[nH]c2ccccc12)NC(=O)[C@@H](Cc1ccc(O)cc1)NC(=O)c1ccccc1)[C@@H](C)O)C(=O)N[C@@H](Cc1c[nH]c2ccccc12)C(N)=O`, for which the figures for the half-maximal effective concentration (EC50) in assay [1] and in assay [3] were 1.7 nM and 0.44 nM, respectively. The Ki in assay [5] was determined as 0.027 nM. Besides, the Activity in assay [6] was 0 rats (n = 5).

Consider `CNC(=N)NCCC[C@H](NC(=O)[C@H](CC(C)C)NC(=O)NNC(=O)[C@H](Cc1ccccc1)NC(=O)[C@@H](NC(=O)[C@H](CC(N)=O)NC(=O)[C@@H](Cc1c[nH]c2ccccc12)NC(=O)[C@H](N)Cc1ccc(O)cc1)C(C)C)C(=O)N[C@@H](Cc1c[nH]c2ccccc12)C(N)=O`, for which the EC50 in assay [1] was 2.2 nM; in assay [3], 0.31 nM. Further, the Activity in assay [2] came to 0%. The Ki in assay [5] came to 0.028 nM.

Turning to `CNC(=N)NCCC[C@H](NC(=O)[C@H](CC(C)C)NC(=O)NNC(=O)[C@H](Cc1ccccc1)NC(=O)[C@@H](NC(=O)[C@H](CC(N)=O)NC(=O)[C@@H](Cc1ccncc1)NC(=O)[C@H](N)Cc1ccc(O)cc1)c1ccccc1)C(=O)N[C@@H](Cc1c[nH]c2ccccc12)C(N)=O`, the EC50 in assay [1] is 110 nM; in assay [3], 4.4 nM.

On to `CNC(=N)NCCC[C@H](NC(=O)[C@H](CC(C)C)NC(=O)NNC(=O)[C@H](Cc1ccccc1)NC(=O)[C@H](CO)NC(=O)[C@H](C)NC(=O)[C@@H](Cc1ccncc1)NC(=O)[C@H](N)Cc1ccc(O)cc1)C(=O)N[C@@H](Cc1c[nH]c2ccccc12)C(N)=O`, for which the EC50 in assay [1] is 9.3 nM; in assay [3], 0.7 nM. In addition, the Activity in assay [4] was determined as 0%. Besides, the results for the Ki in assay [5] and in assay [7] were 0.2 nM and 3.6 nM, respectively.

For the molecule `CNC(=N)NCCC[C@H](NC(=O)[C@H](CC(C)C)NC(=O)NNC(=O)[C@H](Cc1ccccc1)NC(=O)[C@H](CO)NC(=O)[C@@H](NC(=O)[C@@H](Cc1ccncc1)NC(=O)[C@H](N)Cc1ccc(O)cc1)[C@@H](C)O)C(=O)N[C@@H](Cc1c[nH]c2ccccc12)C(N)=O`, the half-maximal effective concentration (EC50) in assay [1] is 32 nM; in assay [3], 1.3 nM.

With `CC(C)C[C@H](NC(=O)CNC(=O)[C@H](Cc1ccccc1)NC(=O)[C@H](CO)NC(=O)[C@H](CC(N)=O)NC(=O)[C@H](Cc1c[nH]c2ccccc12)NC(=O)[C@H](CC(N)=O)NC(=O)[C@@H](N)Cc1ccc(O)cc1)C(=O)N[C@@H](CCCNC(=N)N)C(=O)N[C@@H](Cc1ccccc1)C(N)=O` [KISSPEPTIN-10], the EC50 in assay [3] was 0.96 nM. The affinity in assay [5], expressed as Ki, was 0.035 nM.

For the molecule `CNC(=N)NCCC[C@H](NC(=O)[C@H](CC(C)C)NC(=O)NNC(=O)[C@H](Cc1ccccc1)NC(=O)[C@@H](NC(=O)[C@H](CC(N)=O)NC(=O)[C@@H](Cc1ccncc1)NC(=O)[C@H](N)Cc1ccc(O)cc1)C(C)(C)C)C(=O)N[C@@H](Cc1c[nH]c2ccccc12)C(N)=O`, the EC50 came to 22 nM in assay [1] and 1.5 nM in assay [3].

For the molecule `CNC(=N)NCCC[C@H](NC(=O)[C@H](CC(C)C)NC(=O)NNC(=O)[C@H](Cc1ccccc1)NC(=O)[C@@H]1CC(O)CN1C(=O)[C@H](CC(N)=O)NC(=O)[C@@H](Cc1ccncc1)NC(=O)[C@H](N)Cc1ccc(O)cc1)C(=O)N[C@@H](Cc1c[nH]c2ccccc12)C(N)=O` (stereo partly drawn), the results for the EC50 in assay [1] and in assay [3] were 95 nM and 2.8 nM, respectively.

`CNC(=N)NCCC[C@H](NC(=O)[C@H](CC(C)C)NC(=O)NNC(=O)[C@H](Cc1ccccc1)NC(=O)[C@@H](NC(=O)[C@H](C)NC(=O)[C@@H](Cc1c[nH]c2ccccc12)NC(=O)[C@H](N)Cc1ccc(O)cc1)[C@@H](C)O)C(=O)N[C@@H](Cc1c[nH]c2ccccc12)C(N)=O`: the EC50 in assay [1] amounted to 13 nM; in assay [3] it was 0.63 nM.

Regarding `CNC(=N)NCCC[C@H](NC(=O)[C@H](CC(C)C)NC(=O)NNC(=O)[C@H](Cc1ccccc1)NC(=O)[C@H](CO)NC(=O)[C@H](CC(N)=O)NC(=O)[C@@H](Cc1ccncc1)NC(=O)[C@H](N)Cc1ccc(O)cc1)C(=O)N[C@@H](Cc1c[nH]c2ccccc12)C(N)=O`, the concentration for a half-maximal effect (EC50) is 6 nM in assay [1] and 0.87 nM in assay [3]. For the same molecule, the Activity was 60% in assay [2], 80% in assay [4], 40% in assay [8] and 0 rats (n = 5) in assay [6]. Also, the inhibition constant (Ki) amounted to 0.074 nM in assay [5] and 0.13 nM in assay [7].

In the case of `CNC(=N)NCCC[C@H](NC(=O)[C@H](CC(C)C)NC(=O)NNC(=O)[C@H](Cc1ccccc1)NC(=O)[C@H](CO)NC(=O)[C@H](C)NC(=O)[C@@H](Cc1c[nH]c2ccccc12)NC(=O)[C@H](N)Cc1ccc(O)cc1)C(=O)N[C@@H](Cc1c[nH]c2ccccc12)C(N)=O`, the EC50 in assay [1] was determined as 6.8 nM; in assay [3], 0.49 nM.

Take `CNC(=N)NCCC[C@H](NC(=O)[C@H](CC(C)C)NC(=O)NNC(=O)[C@H](Cc1ccccc1)NC(=O)[C@@H](NC(=O)[C@H](CC(N)=O)NC(=O)[C@@H](Cc1ccncc1)NC(=O)[C@H](N)Cc1ccc(O)cc1)[C@@H](C)O)C(=O)N[C@@H](Cc1c[nH]c2ccccc12)C(N)=O`: the EC50 was found to be 5.7 nM in assay [1] and 1.6 nM in assay [3]. The molecule also gave an inhibitory constant (Ki) in assay [5] of 0.086 nM.

On to `CNC(=N)NCCC[C@H](NC(=O)[C@H](CC(C)C)NC(=O)NNC(=O)[C@H](Cc1ccccc1)NC(=O)[C@@H]1CCCN1C(=O)[C@H](CC(N)=O)NC(=O)[C@@H](Cc1ccncc1)NC(=O)[C@H](N)Cc1ccc(O)cc1)C(=O)N[C@@H](Cc1c[nH]c2ccccc12)C(N)=O`, for which the results for the EC50 in assay [1] and in assay [3] were 13 nM and 1.2 nM, respectively. For the same molecule, the Activity in assay [2] is 20%. In assay [5], this molecule came in with a Ki of 0.096 nM.

Regarding `CNC(=N)NCCC[C@H](NC(=O)[C@H](CC(C)C)NC(=O)NNC(=O)[C@H](Cc1ccccc1)NC(=O)[C@@H](NC(=O)[C@H](CC(N)=O)NC(=O)[C@@H](Cc1c[nH]c2ccccc12)NC(=O)[C@@H](Cc1ccc(O)cc1)NC(=O)C1CC1)[C@@H](C)O)C(=O)N[C@@H](Cc1c[nH]c2ccccc12)C(N)=O`, the EC50 in assay [1] is 4.2 nM; in assay [3], 0.82 nM. The results for the Ki in assay [5] and in assay [7] were 0.034 nM and 0.087 nM, respectively.

As for `CC[C@H](NC(=O)[C@@H](Cc1c[nH]c2ccccc12)NC(=O)[C@H](N)Cc1ccc(O)cc1)C(=O)N[C@@H](CO)C(=O)N[C@@H](Cc1ccccc1)C(=O)NNC(=O)N[C@@H](CC(C)C)C(=O)N[C@@H](CCCNC(=N)NC)C(=O)N[C@@H](Cc1c[nH]c2ccccc12)C(N)=O`, the EC50 came to 2.8 nM in assay [1] and 0.64 nM in assay [3]. Moreover, in assay [4], the Activity was 0%. The values for the Ki in assay [5] and in assay [7] were 0.12 nM and 0.83 nM, respectively.
